In ChEMBL document CHEMBL2424622, “Development of amino-pyrimidine inhibitors of c-Jun N-terminal kinase (JNK): kinase profiling guided optimization of a 1,2,3-benzotriazole lead” (Bioorg Med Chem Lett, 2013):

Assays:
[1] = target: Ribosomal protein S6 kinase alpha-4 (Homo sapiens) (UniProt O75676); assay: Competitive binding affinity to RPS6KA4 kinase domain 1 (unknown origin) at 10 uM in presence of ATP relative to control
[2] = target: T1, Serine/threonine-protein kinase D1 (Homo sapiens) (UniProt Q15139); assay: Competitive binding affinity to PRKD1 (unknown origin) at 10 uM in presence of ATP relative to control
T1 sequence (whole entry): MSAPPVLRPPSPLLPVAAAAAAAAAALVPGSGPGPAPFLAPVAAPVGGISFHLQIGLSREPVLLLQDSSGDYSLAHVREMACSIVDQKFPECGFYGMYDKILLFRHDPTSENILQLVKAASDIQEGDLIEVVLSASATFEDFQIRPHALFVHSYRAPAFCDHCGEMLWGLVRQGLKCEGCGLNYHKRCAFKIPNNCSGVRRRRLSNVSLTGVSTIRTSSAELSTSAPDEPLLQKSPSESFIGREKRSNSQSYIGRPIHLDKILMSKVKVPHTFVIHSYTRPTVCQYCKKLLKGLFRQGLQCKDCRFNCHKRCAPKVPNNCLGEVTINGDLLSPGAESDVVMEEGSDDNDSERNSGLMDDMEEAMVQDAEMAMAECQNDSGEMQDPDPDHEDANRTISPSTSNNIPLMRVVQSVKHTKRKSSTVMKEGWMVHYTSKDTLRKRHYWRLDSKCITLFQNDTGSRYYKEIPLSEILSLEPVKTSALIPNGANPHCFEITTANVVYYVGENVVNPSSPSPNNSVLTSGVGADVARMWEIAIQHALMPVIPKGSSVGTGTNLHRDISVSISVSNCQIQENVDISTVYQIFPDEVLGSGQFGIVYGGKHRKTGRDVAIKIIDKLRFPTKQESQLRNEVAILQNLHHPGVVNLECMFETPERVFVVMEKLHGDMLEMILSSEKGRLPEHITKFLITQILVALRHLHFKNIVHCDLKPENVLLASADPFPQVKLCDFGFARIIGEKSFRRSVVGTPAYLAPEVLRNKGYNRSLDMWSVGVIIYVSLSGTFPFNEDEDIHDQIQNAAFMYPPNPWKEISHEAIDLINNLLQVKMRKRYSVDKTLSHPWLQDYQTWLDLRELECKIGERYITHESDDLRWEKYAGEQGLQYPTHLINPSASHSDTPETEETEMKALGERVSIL

[3] = target: Serine/threonine-protein kinase 32C (Homo sapiens) (UniProt Q86UX6); assay: Competitive binding affinity to YANK3 (unknown origin) at 10 uM in presence of ATP relative to control
Sequence of Serine/threonine-protein kinase 32C (Homo sapiens) (Q86UX6 whole entry): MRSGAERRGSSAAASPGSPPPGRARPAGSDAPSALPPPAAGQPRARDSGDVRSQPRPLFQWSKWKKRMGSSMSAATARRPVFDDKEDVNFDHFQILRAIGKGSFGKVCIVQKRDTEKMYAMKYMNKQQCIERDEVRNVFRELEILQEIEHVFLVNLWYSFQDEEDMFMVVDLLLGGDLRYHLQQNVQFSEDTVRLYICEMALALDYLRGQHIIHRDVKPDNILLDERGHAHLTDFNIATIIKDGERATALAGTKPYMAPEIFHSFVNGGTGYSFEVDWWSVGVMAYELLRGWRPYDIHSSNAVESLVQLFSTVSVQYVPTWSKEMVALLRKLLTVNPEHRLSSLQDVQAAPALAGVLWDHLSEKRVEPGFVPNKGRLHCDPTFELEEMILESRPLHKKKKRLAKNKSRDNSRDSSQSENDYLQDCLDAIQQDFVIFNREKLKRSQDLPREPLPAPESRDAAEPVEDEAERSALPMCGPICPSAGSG

[4] = target: T2, Atypical kinase COQ8B, mitochondrial (Homo sapiens) (UniProt Q96D53); assay: Competitive binding affinity to ADCK4 (unknown origin) at 10 uM in presence of ATP relative to control
T2 sequence (whole entry): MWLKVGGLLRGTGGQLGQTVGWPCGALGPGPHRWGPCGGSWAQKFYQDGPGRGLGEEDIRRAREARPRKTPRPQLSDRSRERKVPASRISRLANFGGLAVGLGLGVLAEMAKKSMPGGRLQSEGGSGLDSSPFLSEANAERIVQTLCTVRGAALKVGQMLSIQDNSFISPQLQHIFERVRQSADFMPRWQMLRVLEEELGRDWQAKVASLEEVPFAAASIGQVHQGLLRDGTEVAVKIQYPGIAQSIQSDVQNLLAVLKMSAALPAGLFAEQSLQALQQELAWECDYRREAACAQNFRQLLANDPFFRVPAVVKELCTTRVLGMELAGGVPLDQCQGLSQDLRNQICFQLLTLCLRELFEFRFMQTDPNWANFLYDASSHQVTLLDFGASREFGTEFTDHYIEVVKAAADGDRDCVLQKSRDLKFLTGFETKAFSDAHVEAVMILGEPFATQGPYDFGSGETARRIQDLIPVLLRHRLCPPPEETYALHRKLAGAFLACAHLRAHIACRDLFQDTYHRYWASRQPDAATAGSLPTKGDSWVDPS

[5] = target: Mitogen-activated protein kinase 4 (Homo sapiens, UniProt P31152); assay: Competitive binding affinity to ERK4 (unknown origin) at 10 uM in presence of ATP relative to control
Sequence of Mitogen-activated protein kinase 4 (P31152 whole entry): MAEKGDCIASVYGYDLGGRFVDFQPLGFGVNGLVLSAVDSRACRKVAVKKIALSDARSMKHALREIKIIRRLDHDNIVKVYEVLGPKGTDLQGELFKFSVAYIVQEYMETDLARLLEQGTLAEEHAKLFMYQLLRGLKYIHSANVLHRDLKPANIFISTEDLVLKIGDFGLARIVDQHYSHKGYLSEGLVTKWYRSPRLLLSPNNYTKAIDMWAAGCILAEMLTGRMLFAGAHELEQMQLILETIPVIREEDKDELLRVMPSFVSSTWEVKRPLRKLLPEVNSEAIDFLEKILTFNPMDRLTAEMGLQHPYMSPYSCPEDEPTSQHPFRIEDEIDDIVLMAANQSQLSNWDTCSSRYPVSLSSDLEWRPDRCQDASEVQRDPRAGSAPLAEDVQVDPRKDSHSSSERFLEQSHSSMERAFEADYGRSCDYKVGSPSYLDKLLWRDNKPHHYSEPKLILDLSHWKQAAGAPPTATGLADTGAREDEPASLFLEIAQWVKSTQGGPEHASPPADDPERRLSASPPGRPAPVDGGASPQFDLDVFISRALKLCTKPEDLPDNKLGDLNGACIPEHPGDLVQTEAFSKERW

[6] = target: T3, cGMP-dependent protein kinase 1 (Homo sapiens) (UniProt Q13976); assay: Competitive binding affinity to PRKG1 (unknown origin) at 10 uM in presence of ATP relative to control
T3 sequence (whole entry): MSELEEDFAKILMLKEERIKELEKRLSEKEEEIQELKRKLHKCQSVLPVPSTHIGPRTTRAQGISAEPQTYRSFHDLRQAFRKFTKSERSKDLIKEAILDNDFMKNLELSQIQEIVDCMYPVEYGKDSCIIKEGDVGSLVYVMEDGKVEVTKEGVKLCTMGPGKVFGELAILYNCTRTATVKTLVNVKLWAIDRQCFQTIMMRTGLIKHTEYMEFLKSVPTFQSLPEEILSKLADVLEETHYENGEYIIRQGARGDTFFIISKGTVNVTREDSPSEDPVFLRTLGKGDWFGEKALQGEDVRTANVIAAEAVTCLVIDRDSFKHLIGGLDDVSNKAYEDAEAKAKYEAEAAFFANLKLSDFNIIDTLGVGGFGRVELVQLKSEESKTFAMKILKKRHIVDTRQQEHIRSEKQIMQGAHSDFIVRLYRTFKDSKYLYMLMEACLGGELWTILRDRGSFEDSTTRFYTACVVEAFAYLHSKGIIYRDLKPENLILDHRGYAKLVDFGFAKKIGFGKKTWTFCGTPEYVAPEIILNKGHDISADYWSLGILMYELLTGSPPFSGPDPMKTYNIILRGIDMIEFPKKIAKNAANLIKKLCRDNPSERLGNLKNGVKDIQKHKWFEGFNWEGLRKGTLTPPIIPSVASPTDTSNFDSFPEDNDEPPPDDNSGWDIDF

[7] = system: Mast/stem cell growth factor receptor Kit (Homo sapiens), P10721 [D816V]; assay: Competitive binding affinity to KIT D816V mutant (unknown origin) at 10 uM in presence of ATP relative to control
Sequence of Mast/stem cell growth factor receptor Kit (Homo sapiens), P10721 [D816V] (P10721 whole entry D816V): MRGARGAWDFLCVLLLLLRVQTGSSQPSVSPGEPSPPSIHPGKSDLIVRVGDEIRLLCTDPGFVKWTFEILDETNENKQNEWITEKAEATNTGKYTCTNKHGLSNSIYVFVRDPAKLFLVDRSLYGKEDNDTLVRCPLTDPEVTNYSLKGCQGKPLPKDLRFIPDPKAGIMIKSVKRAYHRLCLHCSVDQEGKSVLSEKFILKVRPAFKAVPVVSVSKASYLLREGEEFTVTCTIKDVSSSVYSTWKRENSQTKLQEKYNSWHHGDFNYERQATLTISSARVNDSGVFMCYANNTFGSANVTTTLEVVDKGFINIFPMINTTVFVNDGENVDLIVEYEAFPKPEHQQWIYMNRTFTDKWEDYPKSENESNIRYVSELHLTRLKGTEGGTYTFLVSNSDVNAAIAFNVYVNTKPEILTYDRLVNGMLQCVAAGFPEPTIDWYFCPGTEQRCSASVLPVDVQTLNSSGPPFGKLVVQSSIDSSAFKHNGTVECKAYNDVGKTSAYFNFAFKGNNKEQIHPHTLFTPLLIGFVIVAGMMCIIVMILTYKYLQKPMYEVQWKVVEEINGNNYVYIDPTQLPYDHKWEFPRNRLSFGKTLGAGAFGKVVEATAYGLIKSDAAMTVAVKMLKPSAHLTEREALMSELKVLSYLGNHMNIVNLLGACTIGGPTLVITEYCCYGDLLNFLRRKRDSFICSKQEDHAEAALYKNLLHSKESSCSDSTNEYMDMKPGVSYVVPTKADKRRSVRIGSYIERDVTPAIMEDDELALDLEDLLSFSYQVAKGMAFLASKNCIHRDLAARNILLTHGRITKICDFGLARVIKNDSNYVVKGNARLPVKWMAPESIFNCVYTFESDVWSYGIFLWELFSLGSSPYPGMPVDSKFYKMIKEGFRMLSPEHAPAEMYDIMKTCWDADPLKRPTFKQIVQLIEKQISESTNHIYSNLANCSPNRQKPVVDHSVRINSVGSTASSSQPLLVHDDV

[8] = system: Proto-oncogene tyrosine-protein kinase receptor Ret (Homo sapiens), P07949 [M918T]; assay: Competitive binding affinity to RET M918T mutant (unknown origin) at 10 uM in presence of ATP relative to control
Sequence of Proto-oncogene tyrosine-protein kinase receptor Ret (Homo sapiens), P07949 [M918T] (P07949 whole entry M918T): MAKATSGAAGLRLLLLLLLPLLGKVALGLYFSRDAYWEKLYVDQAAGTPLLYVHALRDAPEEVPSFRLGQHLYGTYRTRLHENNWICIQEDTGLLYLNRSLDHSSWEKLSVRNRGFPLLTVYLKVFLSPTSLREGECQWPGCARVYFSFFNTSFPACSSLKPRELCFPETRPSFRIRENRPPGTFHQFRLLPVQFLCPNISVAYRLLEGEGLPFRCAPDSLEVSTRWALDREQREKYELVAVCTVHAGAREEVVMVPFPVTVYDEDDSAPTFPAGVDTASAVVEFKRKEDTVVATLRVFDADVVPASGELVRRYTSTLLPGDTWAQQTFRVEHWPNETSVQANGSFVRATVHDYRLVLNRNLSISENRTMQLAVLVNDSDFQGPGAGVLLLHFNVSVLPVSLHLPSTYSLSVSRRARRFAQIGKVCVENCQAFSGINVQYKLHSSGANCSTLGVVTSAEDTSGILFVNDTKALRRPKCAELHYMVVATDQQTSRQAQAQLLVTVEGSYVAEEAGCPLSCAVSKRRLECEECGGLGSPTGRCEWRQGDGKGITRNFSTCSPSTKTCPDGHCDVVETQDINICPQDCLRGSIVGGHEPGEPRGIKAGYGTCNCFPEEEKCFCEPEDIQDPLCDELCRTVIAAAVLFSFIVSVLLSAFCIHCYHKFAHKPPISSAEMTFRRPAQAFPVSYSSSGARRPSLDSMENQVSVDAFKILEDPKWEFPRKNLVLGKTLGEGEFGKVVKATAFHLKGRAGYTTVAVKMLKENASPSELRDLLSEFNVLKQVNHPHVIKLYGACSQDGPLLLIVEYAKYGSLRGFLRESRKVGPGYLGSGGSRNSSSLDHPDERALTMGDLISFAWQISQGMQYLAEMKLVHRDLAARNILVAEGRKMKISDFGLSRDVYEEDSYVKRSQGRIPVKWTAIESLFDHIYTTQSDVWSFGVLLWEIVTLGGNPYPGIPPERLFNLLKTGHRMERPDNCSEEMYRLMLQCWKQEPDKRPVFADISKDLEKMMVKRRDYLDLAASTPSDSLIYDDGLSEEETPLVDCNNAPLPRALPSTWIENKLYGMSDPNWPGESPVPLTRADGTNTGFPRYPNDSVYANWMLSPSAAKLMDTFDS

[9] = system: Fibroblast growth factor receptor 3 (Homo sapiens), P22607 [G697C]; assay: Competitive binding affinity to FGFR3 G697C mutant (unknown origin) at 10 uM in presence of ATP relative to control
How it was run: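 In vitro ATP-site competition binding assay, part of profiling against a diverse panel of 128 kinases. Each compound was tested at a single concentration of 10 µM. Kinome selectivity was summarized as S15 selectivity scores.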

[10] = target: Insulin receptor-related protein (Homo sapiens) (UniProt P14616); assay: Competitive binding affinity to INSRR (unknown origin) at 10 uM in presence of ATP relative to control
Sequence of Insulin receptor-related protein (Homo sapiens) (P14616 27-742 limits assumed): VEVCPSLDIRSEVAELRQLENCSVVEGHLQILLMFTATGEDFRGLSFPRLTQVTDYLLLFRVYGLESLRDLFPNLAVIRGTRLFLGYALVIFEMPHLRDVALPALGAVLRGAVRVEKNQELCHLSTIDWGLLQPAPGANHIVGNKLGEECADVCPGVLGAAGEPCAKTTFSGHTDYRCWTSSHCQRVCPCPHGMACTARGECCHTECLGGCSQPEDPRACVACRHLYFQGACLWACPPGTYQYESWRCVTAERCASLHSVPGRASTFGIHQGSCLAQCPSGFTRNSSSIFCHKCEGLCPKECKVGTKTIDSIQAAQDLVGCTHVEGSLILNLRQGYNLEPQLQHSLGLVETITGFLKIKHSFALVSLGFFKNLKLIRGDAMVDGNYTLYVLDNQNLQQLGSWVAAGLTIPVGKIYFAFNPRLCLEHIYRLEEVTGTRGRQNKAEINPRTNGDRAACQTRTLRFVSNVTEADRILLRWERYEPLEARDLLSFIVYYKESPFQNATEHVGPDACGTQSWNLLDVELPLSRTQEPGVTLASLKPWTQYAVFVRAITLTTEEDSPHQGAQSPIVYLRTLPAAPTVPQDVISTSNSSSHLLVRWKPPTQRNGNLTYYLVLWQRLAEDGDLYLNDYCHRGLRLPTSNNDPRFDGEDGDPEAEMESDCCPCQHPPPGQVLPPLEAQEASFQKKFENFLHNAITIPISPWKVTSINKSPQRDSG
Sequence of Insulin receptor-related protein (Homo sapiens) (P14616 747-1297 limits assumed): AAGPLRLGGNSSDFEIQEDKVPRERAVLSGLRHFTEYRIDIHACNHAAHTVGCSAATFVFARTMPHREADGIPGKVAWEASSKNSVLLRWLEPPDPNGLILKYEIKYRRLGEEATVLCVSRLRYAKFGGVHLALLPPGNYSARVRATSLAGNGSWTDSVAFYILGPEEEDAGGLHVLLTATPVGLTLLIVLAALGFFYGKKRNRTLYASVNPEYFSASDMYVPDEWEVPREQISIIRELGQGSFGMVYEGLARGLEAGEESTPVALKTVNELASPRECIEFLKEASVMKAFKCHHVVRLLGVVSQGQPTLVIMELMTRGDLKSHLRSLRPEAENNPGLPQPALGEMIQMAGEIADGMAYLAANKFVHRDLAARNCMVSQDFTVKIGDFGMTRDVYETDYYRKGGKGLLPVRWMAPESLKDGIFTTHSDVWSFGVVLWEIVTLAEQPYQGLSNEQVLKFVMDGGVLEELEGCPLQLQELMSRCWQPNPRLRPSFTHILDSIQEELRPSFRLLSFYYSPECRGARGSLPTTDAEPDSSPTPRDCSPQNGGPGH

inhibition [1] [%] | inhibition [2] [%] | inhibition [3] [%] | inhibition [4] [%] | inhibition [5] [%] | inhibition [6] [%] | inhibition [7] [%] | inhibition [8] [%] | inhibition [9] [%] | inhibition [10] [%] | Compound
< 50 | 96 | < 50 | 79 | 99 | < 50 | 63 | < 50 | < 50 | < 50 | O[C@H]1CC[C@H](Nc2nccc(-n3ncc4ccccc43)n2)CC1
< 50 | 95 | < 50 | 76 | 63 | < 50 | < 50 | < 50 | < 50 | < 50 | O[C@H]1CC[C@H](Nc2nccc(-n3ccc4ccccc43)n2)CC1
 |  |  | > 85 | > 85 |  |  |  |  |  | CS(=O)(=O)CCCOc1cccc2c1ccn2-c1ccnc(N[C@H]2CC[C@H](C(=O)N3CCC(O)CC3)CC2)n1
99 |  | < 50 | 74 |  | < 50 | 94 |  | < 50 | 98 | O[C@H]1CC[C@H](Nc2nccc(-c3n[nH]c4ccccc34)n2)CC1
< 50 | 98 | < 50 | 70 | 100 | < 50 | 98 | < 50 | < 50 | < 50 | O[C@H]1CC[C@H](Nc2nccc(-n3nnc4ccccc43)n2)CC1
